# Reference: ChEMBL document CHEMBL1133640, “Structure-activity studies including a Psi(CH(2)-NH) scan of peptide YY (PYY) active site, PYY(22-36), for interaction with rat intestinal PYY receptors: development of analogues with potent in vivo activity in the intestine” (J Med Chem, 2000)
# Where a SMILES comes first, the peptide text is derived from it. [ ]: non-standard residue; d: D form. Bip = N[C@@H](Cc1ccc(-c2ccccc2)cc1)C(=O)O
# What was measured:
# Canis familiaris [1] = organism: Canis familiaris; assay: Peak proabsorptive effects of intralbuminal Infusion on absorption of water in the ileum of awake dogs bearing ileal and/or Colonic Thiry-Vella Fistulasa; assay type: functional, organism-based; conditions: Canis lupus familiaris
# Rattus norvegicus = assay: Tested for in vivo antisecretory potency for inhibiting VIP-induced (30 micro g/kg/h) secretion in isolated jejunum in anesthetized rats.(95% CL); assay type: functional; conditions: read-out: ID50 (the source's name)
# Method in brief: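 Rats anesthetized, saphenous vein cannulated. Isolated jejunal loop instilled with 2000 μL fluid. At the end the loop is excised, measured and weighed before and after emptying. Net water flux (μL/cm/30 min) = (F-E)2000/L; negative means absorption. 6-8 animals per dose.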
# Canis familiaris [2] = organism: Canis familiaris; assay: Peak proabsorptive effects of intralbuminal Infusion on absorption of Na+ in the ileum of awake dogs bearing ileal and/or Colonic Thiry-Vella Fistulasa; assay type: functional, organism-based; conditions: Canis lupus familiaris
# Canis familiaris [3] = organism: Canis familiaris; assay: Peak proabsorptive effects of intralbuminal Infusion on absorption of Cl- in the colon of awake dogs bearing ileal and/or Colonic Thiry-Vella Fistulasa; assay type: functional, organism-based; conditions: Canis lupus familiaris
# Canis familiaris [4] = organism: Canis familiaris; assay: Peak proabsorptive effects of intralbuminal Infusion on absorption of Cl- in the ileum of awake dogs bearing ileal and/or Colonic Thiry-Vella Fistulasa; assay type: functional, organism-based; conditions: Canis lupus familiaris
# Canis familiaris [5] = organism: Canis familiaris; assay: Peak proabsorptive effects of intralbuminal Infusion on absorption of Na+ in the colon of awake dogs bearing ileal and/or Colonic Thiry-Vella Fistulasa; assay type: functional, organism-based; conditions: Canis lupus familiaris
# Canis familiaris [6] = organism: Canis familiaris; assay: Peak proabsorptive effects of intralbuminal Infusion on absorption of water in the colon of awake dogs bearing ileal and/or Colonic Thiry-Vella Fistulasa; assay type: functional, organism-based; conditions: Canis lupus familiaris
# [7] = target: T1, Neuropeptide Y receptor type 2 (Rattus norvegicus, UniProt Q9ERC0); assay: Tested for the affinity for intestinal PYY from rat jejunum by using short circuit current (SCC) method.
# T1 sequence (Q9ERC0 whole entry): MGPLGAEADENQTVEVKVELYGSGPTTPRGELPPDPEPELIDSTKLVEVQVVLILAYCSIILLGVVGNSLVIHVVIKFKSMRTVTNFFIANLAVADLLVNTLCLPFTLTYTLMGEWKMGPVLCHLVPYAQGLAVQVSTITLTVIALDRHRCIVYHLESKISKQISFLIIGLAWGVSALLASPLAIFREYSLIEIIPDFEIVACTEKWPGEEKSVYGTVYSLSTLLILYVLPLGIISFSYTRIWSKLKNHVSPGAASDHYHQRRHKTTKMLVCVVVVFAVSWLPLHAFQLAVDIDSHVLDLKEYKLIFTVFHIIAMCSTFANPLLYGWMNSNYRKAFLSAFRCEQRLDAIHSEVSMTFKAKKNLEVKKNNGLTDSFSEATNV
# [8] = target: Neuropeptide Y receptor type 1 (Homo sapiens, UniProt P25929); assay: Affinity against Neuropeptide Y receptor Y1 in SK-N-MC cell line; assay type: cell-based
# Chain of Neuropeptide Y receptor type 1 (P25929 whole entry): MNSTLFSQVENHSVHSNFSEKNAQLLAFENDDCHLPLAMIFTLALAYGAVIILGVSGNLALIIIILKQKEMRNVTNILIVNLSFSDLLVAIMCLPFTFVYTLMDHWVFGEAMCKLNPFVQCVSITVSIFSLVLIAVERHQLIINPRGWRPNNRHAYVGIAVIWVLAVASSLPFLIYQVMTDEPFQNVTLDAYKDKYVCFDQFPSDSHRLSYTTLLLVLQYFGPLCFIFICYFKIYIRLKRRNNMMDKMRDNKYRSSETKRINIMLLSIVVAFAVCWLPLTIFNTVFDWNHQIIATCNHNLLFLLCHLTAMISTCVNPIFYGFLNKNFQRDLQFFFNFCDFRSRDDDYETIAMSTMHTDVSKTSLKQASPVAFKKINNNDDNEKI
# [9] = target: T2, Neuropeptide Y receptor type 2 (Homo sapiens, UniProt P49146); assay: Affinity against Neuropeptide Y receptor Y2 in SK-N-BE2 cell line
# T2 sequence (P49146 whole entry): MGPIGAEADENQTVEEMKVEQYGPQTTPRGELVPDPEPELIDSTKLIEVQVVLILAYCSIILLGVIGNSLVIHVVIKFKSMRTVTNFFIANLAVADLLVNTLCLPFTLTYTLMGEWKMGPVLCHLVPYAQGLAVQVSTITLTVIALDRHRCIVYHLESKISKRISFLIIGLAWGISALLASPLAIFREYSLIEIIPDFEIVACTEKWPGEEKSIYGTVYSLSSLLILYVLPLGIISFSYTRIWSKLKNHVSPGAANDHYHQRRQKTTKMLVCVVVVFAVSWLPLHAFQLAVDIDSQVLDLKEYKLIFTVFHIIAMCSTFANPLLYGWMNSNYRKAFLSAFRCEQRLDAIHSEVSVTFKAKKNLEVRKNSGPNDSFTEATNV
# [10] = target: T1, Neuropeptide Y receptor type 2; assay: Antisecretory potency, affinity for intestinal PYY of rat jejunum by using short circuit current (SCC) method.; assay type: tissue-based
IC50 [7],IC50 [8],IC50 [9],Molecule,further results
2.1 nM,,,Ac-ASWRHYLNLVTRQRY-NH2,
> 100 nM,> 1000 nM,> 100 nM,CNC(=O)[C@H](Cc1ccc(O)cc1)NC(=O)[C@H](CCCNC(=N)N)NC(=O)[C@H](CCC(N)=O)NC(=O)[C@H](CCCNC(=N)N)NC(=O)[C@@H](NC(=O)[C@@H](NC(=O)[C@H](CC(C)C)NC(=O)[C@H](CC(N)=O)NC(=O)[C@H](CC(C)C)NC(=O)[C@H](Cc1c[nH]c2ccccc12)NC(=O)[C@H](Cc1cnc[nH]1)NC(=O)[C@H](CCCNC(=N)N)NC(=O)[C@H](CC(C)C)NC(=O)[C@H](CO)NC(=O)[C@H](C)NC(C)=O)C(C)C)[C@@H](C)O (Ac-ASLRHWLNLVTRQRY-NHMe),
2.42 nM,279 nM,14.2 nM,CC(=O)N[C@@H](C)C(=O)N[C@@H](CO)C(=O)N[C@@H](CC(C)C)C(=O)N[C@@H](CCCN=C(N)N)C(=O)N[C@@H](Cc1c[nH]cn1)C(=O)N[C@@H](Cc1ccc(-c2ccccc2)cc1)C(=O)N[C@@H](CC(C)C)C(=O)N[C@@H](CC(N)=O)C(=O)N[C@@H](CC(C)C)C(=O)N[C@H](C(=O)N[C@H](C(=O)N[C@@H](CCCN=C(N)N)C(=O)N[C@@H](CCC(N)=O)C(=O)N[C@@H](CCCN=C(N)N)C(=O)N[C@@H](Cc1ccc(O)cc1)C(N)=O)[C@@H](C)O)C(C)C (Ac-ASLRH[Bip]LNLVTRQRY-NH2),
,250 nM,0.98 nM,CC(=O)N[C@@H](C)C(=O)N[C@@H](CO)C(=O)N[C@@H](CC(C)C)C(=O)N[C@@H](CCCN=C(N)N)C(=O)N[C@@H](Cc1c[nH]cn1)C(=O)N[C@@H](Cc1ccc(O)cc1)C(=O)N[C@@H](CC(C)C)C(=O)N[C@@H](CC(N)=O)C(=O)N[C@@H](Cc1c[nH]c2ccccc12)C(=O)N[C@H](C(=O)N[C@H](C(=O)N[C@@H](CCCN=C(N)N)C(=O)N[C@@H](CCC(N)=O)C(=O)N[C@@H](CCCN=C(N)N)C(=O)N[C@@H](Cc1ccc(O)cc1)C(N)=O)[C@@H](C)O)C(C)C,IC50 [10]: 0.6 nM; ED50 (Rattus norvegicus): 2.1e-06 µmol/kg

# The next lines start with the molecule.
Molecule,IC50 [7],IC50 [8],IC50 [9],further results
Ac-ASLRHWLNLVTRQRY-NH2 [listing 1 of 2 here],,,,Absorption (Canis familiaris [1]): 725 µL/min; ED50 (Rattus norvegicus): 3.33e-05 µmol/kg; Absorption (u equiv min-1) (Canis familiaris [2]): 120; Absorption (u equiv min-1) (Canis familiaris [3]): 77; Absorption (u equiv min-1) (Canis familiaris [4]): 101; Absorption (u equiv min-1) (Canis familiaris [5]): 78; Absorption (Canis familiaris [6]): 503 µL/min
Ac-ASLRHWLNLVTRQRY-NH2 [listing 2 of 2 here],3.2 nM,77 nM,2.09 nM,
Ac-ASLRHYWNLVTRQRY-NH2,0.6 nM,398 nM,2.08 nM,
Ac-ASLRHYLWLVTRQRY-NH2,100 nM,762 nM,158 nM,
